Assay outcomes deposited in PubChem by several laboratories.
NSD2 inh: NSD2 (human) methyltransferase inhibition | O96028 | NSD2 peptide methylation, AlphaScreen, 120 min | inhibition, % at 12.5 µM | 0.54% of 310,000 active | AID 743445; in the data active = inhibition above about 50%
CASP6 VEID inh: blocks human caspase-6 cleavage activity; 0.53% of 350,000 active; purified caspase-6, Z-VEID-R110 cleavage fluorescence; AID 686996; inhibition, % at 12.5 µM; P55212;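 active = mean inhibition across replicates at least about 35%, with every replicate also reaching that limit, limit read from the data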;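 also: 0% = median of neutral control wells and 100% = no fluorescence left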
MBD2 DNA inh: MBD2-methylated oligo binding inhibition; Q9UBB5; TR-FRET, MBD2 binding to methylated oligonucleotide; 0.31% of 370,000 active; AID 686964; inhibition, % at 4.4 µM; in the data active = inhibition above about 13%
LEDGF integ inh: blocks HIV-1 LEDGF/p75-dependent DNA integration. AID 743269. inhibition, % at 3.7 µM. 0.64% of 370,000 active. TR-FRET IN-LEDGF/p75 DNA integration, Eu/Cy5;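 active = inhibition above the screen-wide mean plus 3 SD, cut at about 13% in these data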;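 also: signal is the Cy5 over europium emission ratio at 671 and 618 nm; 0% = plate median of compound wells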
UHRF1 MBD2 ctr: blocks human UHRF1 binding to methylated DNA | UHRF1 binding to methylated oligo, TR-FRET | inhibition, % at 4.4 µM | 0.75% of 370,000 active | AID 687016; in the data active = inhibition above about 21%;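 also: UHRF1 SRA domain binding a hemimethylated CpG hairpin DNA probe; 0% = median of test compound wells and 100% = reference inhibitor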
TDP2 absorb: TDP2 (human) inhibition, absorbance primary screen; O95551; recombinant TDP2, T5PNP hydrolysis, p-nitrophenol absorbance 415 nm; inhibition, % at 12.8 µM; 0.34% of 370,000 active;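 active = inhibition above the mean of all tested compounds plus 3 SD, set per campaign, cut at about 25% in these data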;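 also: 0% = DMSO with enzyme and 100% = buffer with substrate but no TDP2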
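System – recombinant human TDP2 · Quantity – TDP2 enzyme at 120 nM final · Doses – single concentration, 12.8 µM nominal, with 1% DMSO · Incubation – 2 h at 37 °C · Measured by – epi absorbance of p-nitrophenol freed from T5PNP by hydrolysis · Read-out – % inhibition relative to enzyme-containing and enzyme-free wells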
TDP2 confirm: confirmation of human TDP2 inhibitors; shares compounds with TDP2 absorb; recombinant human TDP2, absorbance read-out; inhibition, % at 12.8 µM; 22% of 1,100 active; in the data active = inhibition above about 25%;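 also: 0% = vehicle with enzyme and 100% = no enzyme buffer only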
The depositor's hits bear a star. Rows were chosen to be rich in hits. Some 1.9% of all compounds tested hit in one or more screens of this group.

Results for COc1ccccc1OCCn1cc(/C=C(\C#N)C(=O)NCc2ccco2)c2ccccc21 ?
NSD2 inh: -0.7; MBD2 DNA inh: -2.7; LEDGF integ inh: -1.6; UHRF1 MBD2 ctr: -5.8; TDP2 absorb: 103.0*; TDP2 confirm: -0.1

What do the screens show for `CCSc1nc2c(c(=O)[nH]1)C(c1ccc(C)cc1)C1=C(CCCC1=O)N2` (configuration not stated)?
NSD2 inh: -7.5; CASP6 VEID inh: 0.9; MBD2 DNA inh: 9.4; LEDGF integ inh: -6.4; UHRF1 MBD2 ctr: 6.8; TDP2 absorb: -11.1

Results for CCC(=O)Nc1ccc2c(c1)C(=O)N(C)C[C@@H](OC)[C@@H](C)CN(C(C)=O)[C@@H](C)CO2 ?
CASP6 VEID inh: -1.6

How did Nc1c(C(=O)OCC(=O)NCc2ccccc2)[nH]c(=O)[nH]c1=O do in these assays?
NSD2 inh: -0.4; CASP6 VEID inh: -1.5; MBD2 DNA inh: 0.4; LEDGF integ inh: -0.5; UHRF1 MBD2 ctr: -7.9; TDP2 absorb: 49.2*; TDP2 confirm: -2.6

How did Cc1nnc(SCC(=O)N(C)Cc2ccccc2)[nH]c1=O do in these assays?
NSD2 inh: 2.2; MBD2 DNA inh: 4.4; LEDGF integ inh: 0.5; UHRF1 MBD2 ctr: 1.6; TDP2 absorb: 43.4*; TDP2 confirm: -5.0

What do the screens show for `C[C@H](CO)N1C[C@H](C)[C@@H](CN(C)S(=O)(=O)c2cccs2)Oc2ccc(NC(=O)C3CC3)cc2CC1=O`?
CASP6 VEID inh: 23.3

Results for O=c1cc(-c2ccc(C3CCCCC3)cc2)[nH][nH]1 ?
NSD2 inh: 12.9; CASP6 VEID inh: 5.9; MBD2 DNA inh: -2.7; LEDGF integ inh: 2.0; UHRF1 MBD2 ctr: -2.5; TDP2 absorb: 3.4

What do the screens show for `O=C(N/N=C/c1ccc(-c2ccccc2[N+](=O)[O-])o1)c1cccnc1`?
NSD2 inh: 3.5; CASP6 VEID inh: 27.6; MBD2 DNA inh: -5.2; LEDGF integ inh: 5.0; UHRF1 MBD2 ctr: -6.2; TDP2 absorb: 35.6*; TDP2 confirm: 16.5

What do the screens show for `C[C@@H]1CN([C@H](C)CO)C(=O)c2cc(NC(=O)CCCN(C)C)ccc2O[C@H]1CN(C)C`?
CASP6 VEID inh: -2.5

Results for C[C@@H]1CN([C@@H](C)CO)S(=O)(=O)c2ccc(C#C[C@@H](C)O)cc2O[C@H]1CN(C)Cc1ccccc1 ?
CASP6 VEID inh: 0.2

What do the screens show for `N#CC(C#N)=C1NC(N)=C(C#N)C(c2ccccc2)=C1C#N`?
NSD2 inh: 1.2; CASP6 VEID inh: 34.8; MBD2 DNA inh: 8.5; LEDGF integ inh: 1.5; UHRF1 MBD2 ctr: 6.6; TDP2 absorb: 31.6*; TDP2 confirm: 28.7*

Results for COc1ccc(OC)c2c1C(=O)c1ccccc1C2=O ?
NSD2 inh: -2.4; MBD2 DNA inh: -1.7; LEDGF integ inh: 6.9; UHRF1 MBD2 ctr: -4.1; TDP2 absorb: 56.0*; TDP2 confirm: 7.2

How did COc1ccc(/C=C2/C(=O)N(Cc3ccccc3)N=C2C)cc1 do in these assays?
NSD2 inh: 2.6; CASP6 VEID inh: 1.7; MBD2 DNA inh: -9.4; LEDGF integ inh: 3.8; UHRF1 MBD2 ctr: 1.1; TDP2 absorb: 70.8*; TDP2 confirm: 14.1

Results for CN(C)/C=C1\N=C(c2ccccc2)OC1=O ?
NSD2 inh: 2.0; CASP6 VEID inh: -0.3; MBD2 DNA inh: -3.3; LEDGF integ inh: -0.3; UHRF1 MBD2 ctr: 1.9; TDP2 absorb: -2.4

What do the screens show for `COc1ccc(CNC(=O)c2ccc(CS(=O)(=O)c3ccccc3C)o2)cc1`?
NSD2 inh: 0.6; CASP6 VEID inh: -1.7; MBD2 DNA inh: 3.9; LEDGF integ inh: 0.8; UHRF1 MBD2 ctr: -1.4; TDP2 absorb: 25.7*; TDP2 confirm: 4.8

What do the screens show for `CN(C)CC(=O)N[C@H]1C=C[C@H](CC(=O)NCCN2CCCCC2)O[C@H]1CO`?
CASP6 VEID inh: 0.8

What do the screens show for `CCCCn1[nH]c(-c2ccccc2)cc1=O`?
NSD2 inh: -1.3; MBD2 DNA inh: 2.3; LEDGF integ inh: 7.4; UHRF1 MBD2 ctr: -4.2; TDP2 absorb: 47.2*; TDP2 confirm: 9.8

How did COc1cc(NC(=O)Cn2c(=O)n(CC3CCCO3)c(=O)c3ccccc32)cc(OC)c1 (configuration not stated) do in these assays?
NSD2 inh: 1.0; CASP6 VEID inh: 5.7; MBD2 DNA inh: 7.8; LEDGF integ inh: -1.2; UHRF1 MBD2 ctr: 1.2; TDP2 absorb: 10.0

Results for O=C(c1nc2ccccn2c1CNCCCn1cccn1)N1CCCC1 ?
NSD2 inh: -3.6; CASP6 VEID inh: -1.1; MBD2 DNA inh: 7.4; LEDGF integ inh: 1.6; UHRF1 MBD2 ctr: 24.3*; TDP2 absorb: 28.0*; TDP2 confirm: -7.6

How did C[C@H]1CN([C@@H](C)CO)C(=O)c2cccc(NC(=O)C3CCCCC3)c2O[C@@H]1CN(C)Cc1ccc(C(=O)O)cc1 do in these assays?
CASP6 VEID inh: 0.4

What do the screens show for `Cc1[nH]n(-c2ccccc2)c(=O)c1/C=N/N1C(=O)c2cccc3cccc(c23)C1=O`?
NSD2 inh: -1.7; CASP6 VEID inh: 3.6; MBD2 DNA inh: -19.8; LEDGF integ inh: 0.9; UHRF1 MBD2 ctr: -21.0; TDP2 absorb: 31.2*; TDP2 confirm: 7.2

Results for COc1cccc(S(=O)(=O)N2C[C@H](O)COC[C@H]3O[C@@H](CC(=O)Nc4ccccc4)CC[C@@H]32)c1 ?
CASP6 VEID inh: 2.4

Results for CCC(=O)N1CC2(C1)[C@H](c1ccc(-c3ccc(F)cc3)cc1)[C@H](CO)N2C(C)=O ?
CASP6 VEID inh: -0.7

Results for CCc1ccc(CN(C)Cc2nc(-c3cccc(Cl)c3)no2)nc1 ?
NSD2 inh: -3.2; CASP6 VEID inh: 2.6; MBD2 DNA inh: 0.8; LEDGF integ inh: 5.4; UHRF1 MBD2 ctr: -0.4; TDP2 absorb: 27.6*; TDP2 confirm: 4.0

How did O=C1CC2(CCCC2)CC(=O)N1c1ccccc1 do in these assays?
NSD2 inh: 0.9; CASP6 VEID inh: 1.0; MBD2 DNA inh: 0.0; LEDGF integ inh: -5.6; UHRF1 MBD2 ctr: 0.0; TDP2 absorb: 11.7

Results for Cc1ccccc1N1CC(C(=O)Nc2ccc(S(=O)(=O)N3CCCCC3)cc2)CC1=O (configuration not stated) ?
NSD2 inh: 1.6; CASP6 VEID inh: -2.3; MBD2 DNA inh: 0.7; LEDGF integ inh: 3.6; UHRF1 MBD2 ctr: 1.5; TDP2 absorb: 25.1*; TDP2 confirm: 3.8

Results for O=C1CCC(=O)N1c1ccc(NCCc2cccc(F)c2)c([N+](=O)[O-])c1 ?
NSD2 inh: 0.2; CASP6 VEID inh: -0.9; MBD2 DNA inh: 0.2; LEDGF integ inh: 2.0; UHRF1 MBD2 ctr: 0.1; TDP2 absorb: -13.4
